Bioassay records deposited in PubChem BioAssay by Broad Institute.
CAL PDZ FP-1 – inhibitors of human CAL PDZ peptide binding; 300,000 tested, 0.92% active; purified CAL PDZ, TMR-peptide fluorescence polarization, 1 h; inhibition, % at 24.9 µM;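 active = mean inhibition of at least 30% with at least half of replicates also reaching 30%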
ARNT TACC3 PPI – disrupts binding between human ARNT and TACC3; inhibition, % at 9.99 µM; Q9Y6A5; AlphaScreen His-ARNT PAS-B/GST-TACC3 binding, luminescence; TACC3 fragment carries E629A point mutation; AID 623870; 390,000 tested, 0.66% active;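 active = mean inhibition of replicates at least 50% and at least half of replicates each reaching 50%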
CAL PDZ FP-2 – inhibitors of human CAL PDZ peptide binding; Q9HD26; purified CAL PDZ, TMR-peptide fluorescence polarization, 1 h; inhibition, % at 20 µM; 330,000 tested, 0.02% active;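 active = highest replicate inhibition of at least 40%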
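Test system: purified CerCALP PDZ construct; Compound dosing: one concentration, 20 µM compound; Also added: TMR-labelled reporter peptide T*-PRC34 bound in PDZ groove; Read-out: inhibition from polarization loss; Controls: unlabelled peptide and DMSO controls; Signal: FP readout, S and P plane fluorescence; Incubation: 1 h at RT.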
SR-BI DiI inh – inhibitors of mouse SR-BI mediated HDL lipid uptake; 320,000 tested, 0.96% active; ldlA[mSR-BI] CHO cells, DiI-HDL uptake fluorescence, 3 h; inhibition, % at 12.5 µM;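 active = mean replicate inhibition of at least 70% and a set share of replicates each scoring 70 or more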
Target sequence (Q61009 whole entry, looked up): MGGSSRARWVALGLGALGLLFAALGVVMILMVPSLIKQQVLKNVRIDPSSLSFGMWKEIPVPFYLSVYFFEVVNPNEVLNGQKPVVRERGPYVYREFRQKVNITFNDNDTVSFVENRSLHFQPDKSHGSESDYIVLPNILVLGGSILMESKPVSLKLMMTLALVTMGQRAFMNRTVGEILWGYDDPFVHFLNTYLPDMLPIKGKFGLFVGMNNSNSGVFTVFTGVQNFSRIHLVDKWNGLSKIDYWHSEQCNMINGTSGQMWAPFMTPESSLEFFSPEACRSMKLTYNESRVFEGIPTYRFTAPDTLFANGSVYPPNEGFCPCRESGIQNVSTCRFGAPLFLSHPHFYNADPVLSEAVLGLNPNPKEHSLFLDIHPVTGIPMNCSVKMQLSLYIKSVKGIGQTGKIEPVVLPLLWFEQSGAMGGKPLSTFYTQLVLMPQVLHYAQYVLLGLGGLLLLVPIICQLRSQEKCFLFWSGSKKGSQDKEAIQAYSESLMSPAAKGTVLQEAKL
miR122 inh – miR-122 inhibition in Huh7 cells; Huh7 miR-122 Renilla luciferase sensor, 48 h; neutral wells = 0, positive control = 100; activation (reporter increase), % at 12.5 µM; 340,000 tested, 0.3% active; AID 602342;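 active = mean replicate activation score at least 90 and every replicate individually at or above 90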;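 also: higher luciferase means less miR-122 activity so hits act as miR-122 inhibitors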
SR-BI uptake up – SR-BI HDL lipid transfer activation | CHO ldlA[mSR-BI] cells, DiI-HDL uptake fluorescence, 3 h; 100 = double the neutral-control signal | activation, % at 12.5 µM | 320,000 tested, 0.096% active | AID 504775;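 active = mean replicate activation of at least 60% and every replicate at or above 60%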
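Test system: SR-BI-overexpressing, LDLR-lacking CHO cells; Also added: labelled HDL, 10 µg/mL; Measured by: bottom-read cell fluorescence after medium removal, ex 550/em 595 nm; Timing: 3 h uptake period with compound, 37 °C; Buffer or medium: F12, 0.5% BSA, 25 mM HEPES; Doses: single compound concentration, delivered by pin transfer.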
Hits are given with their value; . = inactive; / = no result given; [ ] = remark or other dose. Hits are enriched below; roughly 2.1% of the tested compounds scored in any of these assays.

SMILES	CAL PDZ FP-1	ARNT TACC3 PPI	CAL PDZ FP-2	SR-BI DiI inh	miR122 inh	SR-BI uptake up
CN=c1scc(-c2cccs2)n1/N=C/c1ccc(O)c(O)c1O	.	60	.	.	/	.
CC(=O)NC(=S)Nc1cc(C(=O)O)ccc1Cl	116	.	.	.	/	.
COc1ccc(-c2nc(CN3CCC(C(=O)NC4CCCC4)CC3)c(C)o2)cc1OC	.	.	.	.	/	.
Oc1ccccc1-c1cc(-c2ccc3c(c2)OCCO3)n[nH]1	.	.	.	77.7	.	.
Cc1nn(Cc2ccccc2Cl)c(C)c1NC(=O)c1cc(-c2ccc(F)cc2)on1	/	.	.	80	.	.
COc1ccccc1CCNC(=O)CCn1c(=O)c2cccn2c2ccc(F)cc21	.	.	.	.	.	.
O=C(Nc1ccc2c(c1)CCC2)c1ccccc1Br	.	.	.	.	/	.
CC(C)C(=O)O/N=C(\N)c1ccccn1	/	.	.	.	/	.
CN(C)CCN(C(=O)c1cccs1)c1nc2cc3c(cc2s1)OCCO3	41.0	.	.	.	.	.
COc1ccc(Br)cc1S(=O)(=O)N1CCCC1	.	.	/	.	.	.
CC1(C)Cc2c(sc3ncnc(NN)c23)CO1	.	47	.	.	.	.
CC=Cc1ccc2n(c1=O)C[C@@H]1[C@@H](CO)[C@H](C(=O)NCCc3cn(C)cn3)N(C(=O)C3CCC3)[C@H]21 (mixture of isomers)	/	.	/	/	/	/
COc1cc(C(=O)Nc2ccc(N3CCOCC3)cc2)ccc1OCc1c(C)noc1C	.	.	.	.	.	.
C[C@@H]1CN([C@H](C)CO)C(=O)c2cc(NS(C)(=O)=O)ccc2O[C@@H](C)CCCCO[C@@H]1CN(C)C(=O)C1CCCCC1	/	/	/	/	.	/
O=C(COC(=O)c1ccco1)Nc1nnc(-c2ccccc2)o1	.	60	.	.	/	.
C[C@H]1CN([C@@H](C)CO)C(=O)c2cc(C#CCN(C)C)cnc2O[C@H]1CN(C)C(=O)CCN1CCCCC1	/	.	/	/	.	/
O=C(/C=C/c1ccccc1)NC(=S)NNC(=O)c1cnccn1	.	60	.	.	.	.
C/C(=N\NC(=O)c1ccccc1)c1c(C)[nH]n(-c2ccccc2)c1=O	/	41.5	.	125.6	.	.
Nc1nc2nn(-c3ccccc3)nc2c(=O)[nH]1	.	.	.	.	.	.
O=C(c1ncn(Cc2ccccc2)c1C(=O)N1CCN(c2ccccc2)CC1)N1CCN(c2ccccc2)CC1	.	.	.	.	.	.
CCCCCC(=O)NC(=S)Nc1ccc(Br)cc1C	.	.	.	.	/	70
COCC(=O)Nc1ccc2c(c1)OC[C@@H](C)N(Cc1ccccc1F)C[C@@H](C)[C@H](OC)CN(C)C2=O	/	.	/	/	.	/
C[C@@H]1CN([C@@H](C)CO)C(=O)c2cc(C3=CCCCC3)cnc2O[C@@H]1CN(C)C(=O)Nc1ccccc1	/	.	/	/	.	/
C[C@@H]1CCCCO[C@H](CN(C)Cc2ccc3c(c2)OCO3)[C@@H](C)CN([C@H](C)CO)C(=O)c2cc(NC(=O)Cc3ccccc3)ccc2O1	/	.	/	/	.	/
O=C(N/N=C1/CC2C=CCC12)c1cccs1 (stereo not drawn)	42	.	.	.	.	.
SMILES	CAL PDZ FP-1	ARNT TACC3 PPI	CAL PDZ FP-2	SR-BI DiI inh	miR122 inh	SR-BI uptake up
S=C(Nc1cccnc1)NC1CC2CCC1C2 (stereo not drawn)	37.8	.	.	.	.	.
C[C@H](NC(=O)C[C@@H]1CC[C@H](NC(=O)C2CC2)[C@@H](CO)O1)c1ccccc1	/	.	/	/	/	/
CCCn1nc(C(=O)Nc2nc(-c3ccccn3)cs2)c2ccccc2c1=O	.	50	.	.	.	.
C/C(=N\NC(=O)COc1ccccc1-c1ccccc1)c1ccccn1	.	8.8	.	.	.	.
CNC[C@@H]1OCCCC[C@H](C)Oc2ccc(NS(=O)(=O)c3ccc(C)cc3)cc2C(=O)N([C@H](C)CO)C[C@H]1C	/	.	/	/	.	/
CO[C@H]1CN(C)C(=O)c2cc(NS(C)(=O)=O)ccc2OC[C@H](C)N(Cc2nccs2)C[C@@H]1C	/	.	/	/	.	/
CC1CCc2c(sc3nc(CSc4nnnn4C)[nH]c(=O)c23)C1 (stereo not drawn)	60.1	.	.	.	.	.
O=C(CSc1nnc(-c2ccccn2)n1Cc1ccccc1)Nc1ccc2c(c1)OCO2	32	.	/	.	.	.
CN(C(=O)c1cccc(NC(=O)Cc2ccc(NC(=O)C3CCCN(C(=O)C4CCCC4)C3)cc2)c1)C1CCCCC1 (stereo not drawn)	.	.	.	83	.	.
O=C(C[C@H]1CC[C@@H](NC(=O)C2CC2)[C@@H](CO)O1)NCCCN1CCOCC1	/	.	/	/	.	/
C[C@@H]1CN([C@@H](C)CO)C(=O)c2cc(NC(=O)NC3CCCCC3)ccc2O[C@@H](C)CCCCO[C@H]1CN(C)Cc1ccc(C(F)(F)F)cc1	/	.	/	/	.	/
C[C@@H]1CCCCO[C@H](CN(C)S(=O)(=O)c2cccs2)[C@@H](C)CN([C@H](C)CO)C(=O)c2cc(NS(C)(=O)=O)ccc2O1	/	.	/	/	.	/
CN1CCN(C(=O)/C(=C/c2cn(S(=O)(=O)N(C)C)c3ccccc23)NC(=O)c2ccccc2F)CC1	54	.	.	.	.	.
CCN(CC)S(=O)(=O)c1ccc2oc(C(=O)Nc3ccc(OC)cc3OC)c(C)c2c1	.	.	.	77	.	.
CCCNC(=O)Nc1ccc2c(c1)C(=O)N(C)C[C@H](OC)[C@@H](C)CN(Cc1ccncc1)[C@H](C)CO2	/	/	/	/	.	/
O=C(C1CC1)N1C[C@@H]2[C@H](c3ccccc31)[C@@H](CO)N2C(=O)c1cccc(F)c1	/	.	/	/	.	/
CCCNC(=O)C[C@@H]1CC[C@H]2[C@H](COc3ccc(NC(=O)Cc4cccs4)cc3C(=O)N2C)O1	/	.	/	/	207[16.7 µM]	/
C[C@@H]1CN([C@@H](C)CO)S(=O)(=O)c2ccc(-c3ccc(C(=O)N(C)C)cc3)cc2O[C@H]1CN(C)C(=O)C1CC1	/	/	/	/	.	/
COc1ccc(-n2nc3c(c2NC(=O)c2ccc(S(=O)(=O)N4CCOCC4)cc2)CS(=O)C3)cc1 (stereo not drawn)	.	/	.	.	/	68
COC(=O)N1[C@H](Cc2ccccc2)C=C[C@]1(C)C(=O)NCc1ccccn1	.	.	.	.	/	.
COc1ccc(CNS(=O)(=O)c2ccc(OC)cc2)cc1	.	.	.	.	.	.
